Data taken from PubChem BioAssay.
Inconclusive results are not listed.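 Rule for the calls, unless noted: active = viability increase at or above a cutoff of the median across tested compounds plus 3 SD (cut at about 8.5% in these data, passing the limit was not always enough); inconclusive = some gains above the cutoff, reason not given; inactive = the rest.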

Assays:
[1] = S. cerevisiae growth inhibition in permissive medium (OD615), pilot counter-assay for S. cerevisiae lifespan shortening project, permissive growth control (AID 705;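 active = growth inhibition above 25% in both replicates, a cutoff set 3 SD above the mean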); conditions: OD615, 24 h, at 10 µM, active compounds read high
Outline: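 System: Engineered DeaD yeast | Buffer or medium: SC raffinose/galactose permissive medium | Doses: 10 µM single dose, 0.25% DMSO | Times: 24 h exposure, 30 °C | Measured by: OD615 turbidity read | Read-out: Yeast growth inhibition indicated by reduced 24 h OD615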

[2] = S. cerevisiae growth inhibition in restrictive medium, OD615, pilot screen, restrictive growth control, yeast lifespan reduction project (AID 706;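 active = growth inhibition above a set limit, 3 SD over mean compound inhibition, in both replicates, cut at about 43% in these data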;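 note: modified DeaD lifespan yeast strain shifted to restrictive glucose medium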); conditions: OD615, 48 h, at 10 µM, active compounds read high
Outline: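 Assay system: engineered S. cerevisiae DeaD strain; Buffer or medium: CSMM-D glucose medium; Dosing: 10 µM compound, 0.25% DMSO; Times: cell pre-growth 4 h, compound exposure 48 h, 30 °C; Detection: absorbance (optical density) measured at 615 nm.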

[3] = doxorubicin toxicity protection in MRP-1 cells – H69AR cells, CellTiter-Glo, duplicate, MRP-1 activator project, pilot screen (AID 807); conditions: H69AR viability with doxorubicin, CellTiter-Glo luminescence; at 10 µM; active compounds read high;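 note: compound pretreatment 18-22 h then 72 h combined with doxorubicin; 0% = doxorubicin alone and 100% = vehicle without doxorubicin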
[4] = viability of HCT116 without oncogenic beta-catenin – human colon tumor cells, pilot screen (AID 823;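 active = cell viability at or below a set limit in both duplicate runs, the limit being the all-compound median minus 4 SD, cut at about 23% in these data, passing the limit was not always enough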;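 note: 0% = wells killed by 20 µM Hyamine and 100% = untreated DMSO cell wells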); conditions: HCT116 beta-catenin knockout viability, CellTiter-Glo, 60 h; at 10 µM; active compounds read low
[5] = viability of PTEN-null HCT116 cells – cell-based, HCT116 clonal line, CellTiter-Glo, pilot screen (AID 824;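 active = viability at or below 27.92% in each of two runs, the all-compound median minus 4 SD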;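 note: 0% = 20 µM Hyamine control and 100% = vehicle cell control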); conditions: HCT116 PTEN-deleted viability, 60 h, at 10 µM, active compounds read low
[6] = RAM pathway blockade in budding yeast – dse1pr::URA3 reporter, 5-FOA selection, pilot screen (AID 869;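 active = inhibition over a set limit, the all-compound mean plus 3 SD, in both replicate runs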;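 note: 0% = DMSO wells with no growth and 100% = 10 µM 1-NA-PP1 with full growth; RAM network block rescues cells from 5-FOA so hits raise OD615 growth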); conditions: S. cerevisiae dse1pr::URA3 5-FOA growth, OD615, 2 d; at 10 µM; active compounds read high; strain carries analog-sensitive mutant Cbk1 kinase
[7] = RAM signaling pathway blockade in yeast – S. cerevisiae, Pdr1DBD-CYC8 efflux-inhibited sensitized strain, primary screen (AID 1298;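 active = RAM network inhibition above 8.4% in each of two replicates, 3 SD over the compound average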;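 note: 0% = DMSO untreated cells without growth and 100% = 10 µM 1-NA-PP1 full growth; higher means more yeast growth rescued from 5-FOA killing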); conditions: S. cerevisiae cbk1-as DSE1-URA3 strain, 5-FOA growth OD615, 2 d; at 50 µM; active compounds read high

CC1=C(C(N)=O)C(c2ccccc2)n2nc(-c3cccs3)nc2N1 (stereo not drawn)
inactive: growth inhibition [1] -9.84% | growth inhibition [2] 2.11% | viability increase [3] -3.8% | viability [4] 101% | viability [5] 93.8% | inhibition [6] 2.46% | RAM network inhibition [7] 3.65%

C=CCNC(=O)c1cnc2n(c1=O)CCS2
inactive: growth inhibition [1] 5.17% | growth inhibition [2] 5.46% | viability increase [3] 2.16% | viability [4] 103% | viability [5] 109% | inhibition [6] 1.68% | RAM network inhibition [7] -1.87%

Cc1cc(C)c(C)c(OCC(=O)NCCN(C)C)c1
inactive: growth inhibition [1] -11.6% | growth inhibition [2] -3.56% | viability increase [3] -1.08% | viability [4] 91% | viability [5] 91.3% | inhibition [6] 0.79% | RAM network inhibition [7] 0.26%

COc1ccc(S(=O)(=O)N2CCN(CCO)CC2)cc1-c1nnc2c3ccccc3c(C)nn12
inactive: growth inhibition [1] -4.39% | growth inhibition [2] -6.93% | viability increase [3] -0.85% | viability [4] 101% | viability [5] 101% | inhibition [6] 1.31% | RAM network inhibition [7] 0.95%

CCOC(=O)c1ccc(Nc2cc(C)nc3nc(C)nn23)cc1
inactive: growth inhibition [1] -5.61% | growth inhibition [2] 4.27% | viability increase [3] -4.45% | viability [4] 103% | viability [5] 103% | inhibition [6] 0.015% | RAM network inhibition [7] 1%

O=C(O)CCc1ccc(-c2cccs2)n1NC(=O)c1ccc(Cl)cc1
inactive: growth inhibition [1] -6.03% | growth inhibition [2] -14.6% | viability increase [3] -3.75% | viability [4] 98% | viability [5] 93.9% | inhibition [6] 0.29% | RAM network inhibition [7] -0.58%

CCS(=O)(=O)NCC(c1cccnc1)N1CCN(c2ccccc2OC)CC1 (stereo not drawn)
inactive: growth inhibition [1] -2.57% | growth inhibition [2] -3.32% | viability increase [3] -0.33% | viability [4] 98.3% | viability [5] 105% | inhibition [6] 1.11% | RAM network inhibition [7] 3.37%

CCn1nnnc1-c1ccc(OC)c(S(=O)(=O)NCCc2ccccc2)c1
inactive: growth inhibition [1] 2.78% | growth inhibition [2] 2.87% | viability increase [3] 0.85% | viability [4] 93.5% | viability [5] 97.3% | inhibition [6] 0.03% | RAM network inhibition [7] 1.98%

O=C(CCS(=O)(=O)c1cccc2nonc12)NCCc1ccccc1
inactive: growth inhibition [1] -9.93% | growth inhibition [2] -23.2% | viability increase [3] -3.1% | viability [4] 103% | viability [5] 99.1% | inhibition [6] 4.24% | RAM network inhibition [7] 5.03%

CC1CCCC(NC(=O)CN(C)S(=O)(=O)c2cccc3cccnc23)C1C (stereo not drawn)
inactive: growth inhibition [1] -10.9% | growth inhibition [2] -18.7% | viability increase [3] -3.62% | viability [4] 98.7% | viability [5] 88.4% | inhibition [6] 0.34% | RAM network inhibition [7] 3.61%

CCSc1nnc(NC(=O)c2ccccc2)s1
inactive: growth inhibition [1] -19.1% | growth inhibition [2] 0.02% | viability increase [3] 1.94% | viability [4] 95.2% | viability [5] 98.7% | inhibition [6] 1.25% | RAM network inhibition [7] 4.7%

O=C(NCCCN1CCCC1)c1ccc(CS(=O)(=O)c2ccc(Br)cc2)o1
inactive: growth inhibition [1] -5.7% | growth inhibition [2] -13.3% | viability increase [3] -0.99% | viability [4] 90.6% | viability [5] 96.5% | inhibition [6] 1.63% | RAM network inhibition [7] 2.23%

COc1ccccc1N1CCN(C(=O)CCCC2=NS(=O)(=O)c3ccccc3N2)CC1
inactive: growth inhibition [1] 0.08% | growth inhibition [2] -12.7% | viability increase [3] -4.95% | viability [4] 97.3% | viability [5] 92.4% | inhibition [6] 1.4% | RAM network inhibition [7] -0.58%

COc1cc(C(=O)N2CCN(C(=O)c3ccco3)CC2)cc(OC)c1OC
inactive: growth inhibition [1] -7.33% | growth inhibition [2] -2.3% | viability increase [3] -0.58% | viability [4] 100% | viability [5] 97.5% | inhibition [6] 0.16% | RAM network inhibition [7] 6.85%

O=C(CC1Oc2ccccc2NC1=O)NCc1ccccc1 (stereo not drawn)
inactive: growth inhibition [1] 0.945% | growth inhibition [2] -4.32% | viability increase [3] -0.93% | viability [4] 105% | viability [5] 100% | inhibition [6] 3.42% | RAM network inhibition [7] 4.73%

COc1ccc(-n2c(Cc3cccn3C)nnc2SCC(=O)N2CCC(C)CC2)cc1
inactive: growth inhibition [1] 4.99% | growth inhibition [2] 18.8% | viability increase [3] -0.89% | viability [4] 94% | viability [5] 94.5% | inhibition [6] 1.42% | RAM network inhibition [7] 2.73%

Nc1ccc2nc(-c3ccc(Cl)cc3)[nH]c2c1
inactive: growth inhibition [1] -13% | growth inhibition [2] -10.7% | viability increase [3] -8.6% | viability [4] 73.4% | viability [5] 75.3% | inhibition [6] 0.935% | RAM network inhibition [7] 4.58%

O=C(CCN1CCN(c2ccccc2)CC1)Nc1ccc2c(c1)OCO2
inactive: growth inhibition [1] -5.71% | growth inhibition [2] 0.05% | viability increase [3] -4.06% | viability [4] 91.7% | viability [5] 92.4% | inhibition [6] 2.58% | RAM network inhibition [7] 1.28%

Cc1ccc2c(c1)N(CCCC(=O)NCc1ccc3c(c1)OCO3)C(=O)CO2
inactive: growth inhibition [1] -5.25% | growth inhibition [2] -25.1% | viability increase [3] -6.26% | viability [4] 95.4% | viability [5] 83.9% | inhibition [6] 0.43% | RAM network inhibition [7] 1.64%

CCOC(=O)c1cc(-c2ccc(F)cc2)n(CC(=O)Nc2nccs2)c1C
inactive: growth inhibition [1] -11.3% | growth inhibition [2] 1.7% | viability increase [3] -5.35% | viability [4] 59% | viability [5] 62.6% | inhibition [6] 1.99% | RAM network inhibition [7] 4.55%

Cc1cccc(C2CC(c3ccc(F)cc3)Nc3nc(N)nn32)c1 (stereo not drawn)
inactive: growth inhibition [1] -1.75% | growth inhibition [2] 18.4% | viability increase [3] 0.42% | viability [4] 92.3% | viability [5] 77.1% | inhibition [6] 0.09% | RAM network inhibition [7] 0.31%

CCn1c2c(c3cc(Cl)ccc31)CCCC2=O
inactive: growth inhibition [1] -8.81% | growth inhibition [2] -10.1% | viability increase [3] -0.32% | viability [4] 96% | viability [5] 97.8% | inhibition [6] 0.915% | RAM network inhibition [7] 4.07%

Cc1nnc(Sc2nc3c(c(=O)[nH]c(=O)n3C)n2CCCc2ccccc2)s1
inactive: growth inhibition [1] -8.19% | growth inhibition [2] -13.4% | viability increase [3] -2.42% | viability [4] 95.1% | viability [5] 94.7% | inhibition [6] 1.21% | RAM network inhibition [7] 2.87%

c1ccc2c(c1)nc(NCC1CCCO1)c1nnnn12 (stereo not drawn)
inactive: growth inhibition [1] -4.03% | growth inhibition [2] 4.6% | viability increase [3] -3.64% | viability [4] 101% | viability [5] 97.6% | inhibition [6] 1.34% | RAM network inhibition [7] 2.87%
